Data: ChEMBL document CHEMBL5625176, “Immunosuppressive effects of new thiophene-based KV1.3 inhibitors” (Eur J Med Chem, 2023)
In brackets after ≈: the same amount, converted by molar mass. Activity calls are given as the source filed them. The calls are words filed in the database; no cut-off is given here.

Assays:
[1] = target: T1, Potassium voltage-gated channel subfamily A member 3 (Homo sapiens, UniProt P22001); assay: Inhibition of Kv1.3 (unknown origin) expressed in human PBMC derived PHA-activated T-lymphocyte cells assessed as reduction in total outward potassium current at 5 uM by patch clamp electrophysiology method; type: cell-based
T1 sequence (P22001 whole entry): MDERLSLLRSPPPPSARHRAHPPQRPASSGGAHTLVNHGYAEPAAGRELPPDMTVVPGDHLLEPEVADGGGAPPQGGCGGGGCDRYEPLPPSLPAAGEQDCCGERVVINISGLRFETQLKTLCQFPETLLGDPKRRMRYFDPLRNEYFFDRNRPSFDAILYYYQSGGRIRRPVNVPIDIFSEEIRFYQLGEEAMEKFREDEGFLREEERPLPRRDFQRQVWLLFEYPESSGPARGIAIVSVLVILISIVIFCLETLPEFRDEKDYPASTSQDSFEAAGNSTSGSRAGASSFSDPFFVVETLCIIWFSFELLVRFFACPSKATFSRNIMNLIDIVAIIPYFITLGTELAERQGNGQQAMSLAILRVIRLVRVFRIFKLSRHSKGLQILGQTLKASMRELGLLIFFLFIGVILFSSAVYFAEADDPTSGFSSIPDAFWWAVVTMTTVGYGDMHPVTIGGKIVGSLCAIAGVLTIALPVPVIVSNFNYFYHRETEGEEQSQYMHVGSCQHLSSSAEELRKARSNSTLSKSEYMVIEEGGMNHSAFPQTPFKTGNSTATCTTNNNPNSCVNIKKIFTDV
In short: (§1)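 Whole-cell recording on PBMC stimulated 5 days with PHA-L (240 ng/mL); about 90% of cells CD3⁺. Large cells chosen; cells with currents ≤500–600 pA discarded. Bath in mM: 130 NaCl, 5 KCl, 2 CaCl₂, 2 MgCl₂, 10 HEPES, 5 glucose, pH 7.4; pipette KF-based with 11 EGTA, pH 7.2. Leak-subtracted two-step outward K⁺ current. Single concentration 5 μM, or 0.05 nM–50 μM for curves; peak normalized to control.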

[2] = target: T1, Potassium voltage-gated channel subfamily A member 3; assay: Inhibition of human Kv1.3 expressed in Xenopus laevis Oocyte cells at 10 uM by manual patch clamp method relative to control; type: cell-based
In short: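 Human Kv1.3 cRNA injected into defolliculated Xenopus oocytes. Two-electrode voltage clamp 1–4 days later at 18–22 °C in ND96 (pH 7.5). Currents evoked by 1 s depolarizations, with inhibition read at the 0 mV step. Compounds from DMSO stock at ≤0.5% DMSO, either single 10 μM or rising concentrations fitted with the Hill equation for IC50.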

hERG (KCNH2) = hERG (KCNH2) (Homo sapiens, UniProt Q12809); assay: Inhibition of hERG overexpressed in HEK293 cells at 5 uM relative to control; type: toxicity, cell-based; details: HEK293 cells overexpressing hERG
hERG (KCNH2), sequence (Q12809 whole entry): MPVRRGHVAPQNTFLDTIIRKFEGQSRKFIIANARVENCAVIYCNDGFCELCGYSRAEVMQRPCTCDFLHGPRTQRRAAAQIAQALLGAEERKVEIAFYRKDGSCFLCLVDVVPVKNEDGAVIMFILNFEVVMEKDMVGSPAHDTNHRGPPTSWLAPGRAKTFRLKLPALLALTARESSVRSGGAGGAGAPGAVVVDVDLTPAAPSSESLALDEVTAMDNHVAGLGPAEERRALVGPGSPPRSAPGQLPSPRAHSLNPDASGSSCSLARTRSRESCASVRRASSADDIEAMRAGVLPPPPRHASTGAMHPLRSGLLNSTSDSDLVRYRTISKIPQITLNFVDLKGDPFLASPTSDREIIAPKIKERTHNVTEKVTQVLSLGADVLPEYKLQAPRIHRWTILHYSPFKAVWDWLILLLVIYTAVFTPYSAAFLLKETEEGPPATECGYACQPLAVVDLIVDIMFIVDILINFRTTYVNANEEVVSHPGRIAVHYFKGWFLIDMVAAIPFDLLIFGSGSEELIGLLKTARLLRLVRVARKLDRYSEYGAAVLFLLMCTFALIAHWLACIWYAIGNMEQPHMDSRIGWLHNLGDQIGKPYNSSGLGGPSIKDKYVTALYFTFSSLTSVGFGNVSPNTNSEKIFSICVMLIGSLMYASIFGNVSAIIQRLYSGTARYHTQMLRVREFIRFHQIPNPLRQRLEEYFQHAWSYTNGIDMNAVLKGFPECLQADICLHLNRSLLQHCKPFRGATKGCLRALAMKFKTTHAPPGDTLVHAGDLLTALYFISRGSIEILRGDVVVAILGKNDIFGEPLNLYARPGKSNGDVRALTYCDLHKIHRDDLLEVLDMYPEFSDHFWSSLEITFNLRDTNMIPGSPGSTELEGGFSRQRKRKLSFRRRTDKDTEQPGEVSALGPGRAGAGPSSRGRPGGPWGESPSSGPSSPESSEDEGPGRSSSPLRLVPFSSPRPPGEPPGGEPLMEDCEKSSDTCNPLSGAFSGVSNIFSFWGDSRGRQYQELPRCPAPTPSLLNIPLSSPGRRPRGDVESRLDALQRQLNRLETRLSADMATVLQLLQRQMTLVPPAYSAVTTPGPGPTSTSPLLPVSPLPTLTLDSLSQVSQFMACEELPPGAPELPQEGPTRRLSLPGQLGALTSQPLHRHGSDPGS

T-cell line [3] = assay: Cytotoxicity against human PBMC derived PHA-activated T-lymphocytes assessed as effect on cell viability by trypan blue staining based analysis; type: toxicity; details: 30 µM
In short: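 PBMC purified by Ficoll gradient with red-cell lysis, seeded at 1.5 × 10⁶ cells/mL in RPMI with 10% heat-inactivated serum and 2 mM L-glutamine. Activated with PHA-L 240 ng/mL alongside compounds at 30 μM. Viability of treated versus untreated cells judged by trypan blue staining.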

[4] = target: T1, Potassium voltage-gated channel subfamily A member 3; assay: Inhibition of human Kv1.3 expressed in mouse LTK- cells by manual patch clamp electrophysiological recording; type: cell-based
In short: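 Mouse Ltk⁻ fibroblasts in DMEM/10% horse serum transiently transfected with hKv1.3 plasmid plus eGFP marker, and recorded 24 h later. Whole-cell patch clamp at 20–23 °C. Compounds diluted from DMSO stocks with final DMSO ≤0.1%, with 0.1% DMSO as vehicle control. Normalized current plotted against concentration and fitted with the Hill equation for IC50; mean ± SEM, n = cells.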

T-cell line [5] = assay: Cytotoxicity against human PBMC derived PHA-activated T-lymphocytes assessed as effect on total cell number at 30 uM incubated for 5 days by bright-field microscopic analysis; type: toxicity, cell-based; details: 120 h, time 5 day
In short: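 Ficoll-purified PBMC at 1.5 × 10⁶ cells/mL in RPMI/10% heat-inactivated serum/2 mM L-glutamine, stimulated with PHA-L 240 ng/mL and exposed to compounds (30 μM) for 5 days. Cells then counted to give total cell number.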

T-cell [6] = assay: Inhibition of human PBMC derived PHA-activated T-lymphocytes activation assessed as inhibition of colony formation by measuring reduction in colony forming units at 30 uM incubated for 5 days by bright-field microscopic analysis; type: functional, cell-based; details: time 5.0 day
In short: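 PBMC at 1.5 × 10⁶ cells/mL treated with compounds (30 μM) together with PHA-L (240 ng/mL) for 5 days in RPMI with 10% heat-inactivated bovine calf serum and 2 mM L-glutamine. After medium removal, wells imaged by bright-field microscopy at 2× and colonies (CFU) counted. Mean ± SD of 3 experiments.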

[7] = target: T1, Potassium voltage-gated channel subfamily A member 3; assay: Inhibition of Kv1.3 in human PBMC derived PHA-activated T-lymphocytes assessed as reduction in intracellular calcium level at 5 uM incubated for 2 hrs by Fluo-4 Ca2+ based flow cytometric analysis; type: cell-based; details: T-lymphocyte
In short: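 PBMC activated 5 days with PHA, then given compounds at 5 μM for 2 h. Scraped and loaded with Fluo-4 (2 μM) plus anti-CD3-APC at 37 °C for 1 h, washed, and held 30 min at 37 °C with compound (5 μM) before flow cytometry. Fluo-4 MFI of the CD3⁺ gate, 3 replicates, normalized to untreated control; n = 4.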

T-cell [8] = assay: Induction of cell cycle arrest at G0/G1 phase in human PBMC derived PHA-activated T-lymphocytes assessed as reduction G2/M phase cells at 30 uM measured after 5 days by flow cytometric analysis; type: functional, cell-based; details: time 5.0 day
In short: (§2)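 PHA-activated PBMC exposed to compounds (30 μM) for 5 days in RPMI/10% heat-inactivated calf serum/2 mM L-glutamine, scraped off and incubated 1 h at 4 °C in the dark. Cell cycle read by flow cytometry and scored as G0/G1 versus cycling (S+G2/M) percentage. Mean ± SD of 3 experiments; unpaired t-test against untreated cells.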

[9] = target: T1, Potassium voltage-gated channel subfamily A member 3; assay: Inhibition of Kv1.3 (unknown origin) expressed in PBMC derived PHA-activated T-lymphocyte cells incubated for 5 days by manual patch clamp method; type: cell-based; in short: as §1
[10] = Thermodynamic solubility of the compound at pH 7.4 incubated for 24 hrs under shaking condition by HPLC analysis; type: physicochemical; details: buffer, read-out: Therm_solubility
In short: (§3)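 Supernatant diluted 1:2 or 1:10 in 0.1% TFA/MeCN 1:1 and quantified by reversed-phase UPLC at 290 nm against a 7-point calibration (1–100 μM). Mean of two independent experiments, in μM.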

T-cell [11] = assay: Induction of cell cycle arrest at G0/G1 phase in human PBMC derived PHA-activated T-lymphocytes assessed as reduction S phase cells at 30 uM measured after 5 days by flow cytometric analysis; type: functional, cell-based; details: time 5.0 day; in short: as §2
[12] = Aqueous solubility of compound; type: physicochemical; details: buffer; in short: as §3
[13] = target: T1, Potassium voltage-gated channel subfamily A member 3; assay: Inhibition of Kv1.3 (unknown origin) expressed in Xenopus laevis Oocyte cell membrane by Electrophysiology recording; type: cell membranes
[14] = Aqueous solubility of compound in DMEM; type: physicochemical
[15] = target: T1, Potassium voltage-gated channel subfamily A member 3; assay: Inhibition of Kv1.3 (unknown origin) expressed in CHO cells incubated for 10 mins by 86Rb+ efflux assay; type: cell-based
[16] = target: T1, Potassium voltage-gated channel subfamily A member 3; assay: Inhibition of Kv1.3 in human T-lymphocyte by electrophysiology recordings; type: cell-based; in short: as §1
T-cell [17] = assay: Inhibition of anti-CD3 stimulated human T cell proliferation incubated for 15 to 30 mins in presence of IL-2 by 3H-thymidine uptake assay; type: functional, cell-based
[18] = target: T1, Potassium voltage-gated channel subfamily A member 3; assay: Inhibition of human Kv1.3 expressed in PHA-activated T-lymphocyte cells assessed as outward current at 1 uM incubated for 1 min by patch clamp electrophysiology method (reference value: 769.2 +/- 199.2 pA); type: cell-based
In short: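 Human PBMCs isolated by Ficoll gradient with red-cell lysis, seeded at 1.5 × 10⁶ cells/mL in RPMI with 10% heat-inactivated serum and 2 mM L-glutamine, then stimulated 5 days with PHA-L 240 ng/mL. Whole-cell patch clamp used a bath of (mM) 130 NaCl, 5 KCl, 10 HEPES, pH 7.4 and a pipette of 140 KF, 11 EGTA, pH 7.2. Large cells were selected, and cells with currents ≤500–600 pA were discarded. Outward current was leak-subtracted and compared to control by paired t-test.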

SMILES	inhibition [1]	inhibition [2]	further results
COc1ccc(F)cc1C(=O)NC[C@]1(c2cccs2)CC[C@@H](O)CC1	Active	54.9%	–
COc1ccccc1C(=O)NC[C@]1(c2ccsc2)CC[C@H](O)CC1	Active	97.6%	inhibition at 5 µM (hERG (KCNH2)): 15%; Activity (T-cell line [3]): Non-Toxic; IC50 [4]: 450 nM; Activity (T-cell line [5]): Non-Toxic; inhibition (T-cell [6]): Active; inhibition [7]: inactive; Activity (T-cell [8]): Active; IC50 [9]: 56.8 nM; solubility thermodynamic at 24 h [10]: 72 µM (≈ 24.9 µg/mL); Activity (T-cell [11]): Active
COc1ccccc1C(=O)NC[C@]1(c2ccsc2)CC[C@@H](N)CC1	Active	0.65%	–
COc1ccc(F)cc1C(=O)NCC1(c2cccs2)CCC(=O)CC1	Active	39.1%	–
COc1ccc(F)cc1C(=O)NC[C@]1(c2cccs2)CC[C@H](O)CC1	Active	66.4%	–
O=c1ccc2c(OCCCCOc3ccccc3)c3ccoc3cc2o1	–	–	solubility [12]: < 1000 µg/mL
CNC(=O)O[C@H]1CC[C@@](CNC(=O)c2ccccc2OC)(c2ccsc2)CC1	Active	93%	inhibition at 5 µM (hERG (KCNH2)): 19%; IC50 [4]: 170 nM
COc1ccccc1C(=O)NCC1(c2cccs2)CCC(=O)CC1	Active	95.1%	IC50 [4]: 1130 nM; solubility thermodynamic at 24 h [10]: 210 µM (≈ 72.1 µg/mL)
CNC(=O)O[C@H]1CC[C@](CNC(=O)c2ccccc2OC)(c2ccsc2)CC1	Active	79.6%	–
COc1ccc(C)cc1C(=O)NCC1(c2cccs2)CCC(=O)CC1	Active	23.3%	–
O=C(NC[C@]1(c2cccs2)CC[C@H](O)CC1)c1ccoc1	Active	65.7%	–
COc1ccccc1C(=O)NCC1(c2ccsc2)CCCC1	–	–	IC50 [13]: 17.4 µM
O=c1ccc2c(OCCCCOc3ccc(O)cc3)c3ccoc3cc2o1	–	–	solubility [14]: 0.6 µM (≈ 0.22 µg/mL)
C=CCNC(=O)O[C@H]1CC[C@@](CNC(=O)c2ccccc2OC)(c2ccsc2)CC1	Active	36.2%	IC50 [9]: 37.2 nM
COc1ccccc1C(=O)NC[C@]1(c2ccsc2)CC[C@@H](O)CC1	Active	78.5%	–
CNC(=O)O[C@H]1CC[C@@](CNC(=O)c2ccccc2OC)(c2cccs2)CC1	Active	93.8%	IC50 [4]: 470 nM

SMILES	inhibition [1]	inhibition [2]	further results
COc1cc(C)ccc1C(=O)NCC1(c2cccs2)CCC(=O)CC1	Active	85.6%	–
O=C(NC[C@]1(c2cccs2)CC[C@@H](O)CC1)c1ccoc1	Active	0%	inhibition at 5 µM (hERG (KCNH2)): 21%
COCCCNC(=O)O[C@H]1CC[C@](CNC(=O)c2ccccc2OC)(c2cccs2)CC1	Active	91.6%	IC50 [4]: 850 nM
COc1ccccc1C(=O)NCC1(c2ccccc2)CCC(=O)CC1	Active	87.5%	IC50 [15]: 260 nM; IC50 [16]: 310 nM; IC50 (T-cell [17]): 1000 nM
CCCNC(=O)O[C@H]1CC[C@@](CNC(=O)c2ccccc2OC)(c2ccccc2)CC1	Active	87.3%	IC50 (T-cell [17]): 340 nM
COCCCNC(=O)O[C@H]1CC[C@](CNC(=O)c2ccccc2OC)(c2ccsc2)CC1	Active	94.5%	IC50 [4]: 670 nM
COc1ccccc1C(=O)NC[C@]1(c2cccs2)CC[C@@H](O)CC1	Active	38.5%	–
COc1ccccc1C(=O)NC[C@]1(c2cccs2)CC[C@H](O)CC1	Active	90.9%	IC50 [4]: 250 nM
COc1ccccc1C(=O)NC[C@]1(c2ccsc2)CC[C@H](N)CC1	Active	6.46%	–
CCCNC(=O)O[C@H]1CC[C@](CNC(=O)c2ccccc2OC)(c2ccccc2)CC1	Active	40.5%	–
O=C1CCC(CNC(=O)c2ccoc2)(c2cccs2)CC1	Active	55.3%	–
CCCNC(=O)O[C@H]1CC[C@](CNC(=O)c2ccccc2OC)(c2ccsc2)CC1	Active	25.5%	–
Clc1ccccc1C(c1ccccc1)(c1ccccc1)n1cccn1	–	–	Activity [18]: 173 pA
COc1ccccc1C(=O)NCC1(c2ccsc2)CCC(=O)CC1	Active	97%	IC50 [4]: 800 nM; solubility thermodynamic at 24 h [10]: 400 µM (≈ 137 µg/mL)
CNC(=O)O[C@H]1CC[C@](CNC(=O)c2ccccc2OC)(c2cccs2)CC1	Active	94.7%	IC50 [4]: 180 nM
